Assay results published in publication PMC6976987 (Molecular Genetics and Metabolism Reports, 2020).

Experiments:
[1] = Safety assessments; format: in vivo, human; conditions: concomitant dosing with eliglustat, N = 33
Method in brief: (§1)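 Open-label study in healthy adults. Safety was monitored after a single dose (Day 1), during multiple doses alone (Days 2–8), and during co-dosing (Days 9–15 with the CYP3A/P-gp inhibitor; Days 9–18 with the CYP2D6 inhibitor). Measures: treatment-emergent AEs, clinical labs, vital signs, physical exams, 12-lead ECG, 12 h continuous telemetry. An AE counted as treatment-related if possibly, probably or definitely related to study drug.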

[2] = Safety assessments; format: in vivo, human
Method in brief: as §1

| Compound | subjects reporting AEs related to ketoconazole [1] [%] | subjects reporting AEs related to paroxetine ([2]; concomitant dosing with eliglustat, N = 35) [%] | subjects with moderate clinically significant increases in blood pressure ([2]; concomitant dosing, deemed probably related to paroxetine) [%] |
| --- | --- | --- | --- |
| CC(=O)N1CCN(c2ccc(OCC3COC(Cn4ccnc4)(c4ccc(Cl)cc4Cl)O3)cc2)CC1 (stereo not drawn) [ketoconazole] | 33.3 |  |  |
| Fc1ccc([C@@H]2CCNC[C@H]2COc2ccc3c(c2)OCO3)cc1 [paroxetine] |  | 71.4 | 17.1 |
